The values below come from PMC10373460 (ACS Omega, 2023).

“Also recorded” adds a separate entry of the source. A value given as a limit tells only on which side of the number the result lay.

Test [1] concerns the target α-glucosidase from S. cerevisiae E.C. 3.2.1.20 (Saccharomyces cerevisiae, UniProt P53341). The experiment in a line: Inhibition of α-glucosidase activity in vitro. The following applies: for inhibition at 10 µM: read-out: %inhibition (10 μM). It counts as biochemical.
Test [2] has as its target α-glucosidase (Saccharomyces cerevisiae, UniProt P53341). The experiment in a line: Enzyme kinetic study. It counts as biochemical. The note with it: for inhibition mode: Lineweaver–Burk plots, Km increased, Vmax unaffected. The method, boiled down: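 S. cerevisiae α-glucosidase solution (0.1 U/mL) and pNPG substrate solution (1 mM) prepared in […] pH 6.9 phosphate buffer. Enzyme preincubated with test compound (DMSO stock) for 10 min at 37 °C, then substrate added for 20 min at 37 °C. Stopped with 1 M Na2CO3, read at 405 nm. Lineweaver–Burk plots at several inhibitor concentrations; Ki from secondary replot of slope versus concentration.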

Sequence of α-glucosidase from S. cerevisiae E.C. 3.2.1.20 (P53341 whole entry): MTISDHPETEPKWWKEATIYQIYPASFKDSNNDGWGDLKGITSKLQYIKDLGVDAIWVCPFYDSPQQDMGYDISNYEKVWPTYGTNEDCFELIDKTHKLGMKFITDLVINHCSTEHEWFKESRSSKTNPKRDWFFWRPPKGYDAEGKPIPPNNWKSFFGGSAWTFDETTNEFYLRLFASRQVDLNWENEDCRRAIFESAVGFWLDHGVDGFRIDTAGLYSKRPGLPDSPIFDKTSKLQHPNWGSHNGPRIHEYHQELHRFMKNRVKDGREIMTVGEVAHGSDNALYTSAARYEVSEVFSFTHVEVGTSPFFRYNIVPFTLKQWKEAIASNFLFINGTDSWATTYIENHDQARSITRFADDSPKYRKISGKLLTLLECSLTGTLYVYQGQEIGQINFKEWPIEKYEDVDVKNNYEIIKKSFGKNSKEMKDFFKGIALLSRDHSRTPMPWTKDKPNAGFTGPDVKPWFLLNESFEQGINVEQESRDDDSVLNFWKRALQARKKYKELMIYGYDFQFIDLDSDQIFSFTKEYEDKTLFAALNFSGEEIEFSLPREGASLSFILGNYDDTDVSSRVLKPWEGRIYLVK
Sequence of α-glucosidase (P53341 whole entry): as above

The IC50 is the concentration that gives 50% inhibition. For `O=c1oc2ccccc2c(O)c1C(c1ccc(Cl)cc1)c1c(O)c2ccccc2oc1=O` [Compound 4, 3,3′-((4-Chlorophenyl)methylene)bis(4-hydroxy-2H-chromen-2-one)], inhibition in test [1] was half-maximal at 3.19 ± 0.41 µM (IC50).
Same read-out and setting: the value for `COc1cc(C(c2c(O)c3ccccc3oc2=O)c2c(O)c3ccccc3oc2=O)cc(Br)c1O` [Compound 16, 3,3′-((3-Bromo-4-hydroxy-5-methoxyphenyl)methylene)bis(4-hydroxy-2H-chromen-2-one)] was 5.1 ± 0.18 µM.
For orientation: Ki means a dissociation constant, usually derived from enzyme kinetics or from competition with a known ligand. Higher therefore signals weaker binding. What is called inhibition is the share of the control response that was lost under treatment. Consider `COc1c(Br)cc(C(c2c(O)c3ccccc3oc2=O)c2c(O)c3ccccc3oc2=O)cc1Br` [Compound 17, 3,3′-((3,5-Dibromo-4-methoxyphenyl)methylene)bis(4-hydroxy-2H-chromen-2-one)], for which, in test [2], the affinity, expressed as Ki, was 4.81 µM. Also, the inhibition at 10 µM in test [1] worked out at 99.77 ± 0.49%.
As to `CCCCCCCCOc1c(Br)cc(C(c2c(O)c3ccccc3oc2=O)c2c(O)c3ccccc3oc2=O)cc1Br` [Compound 19, 3,3′-((3,5-Dibromo-4-(octyloxy)phenyl)methylene)bis(4-hydroxy-2H-chromen-2-one)], in test [2], the affinity, expressed as Ki, was 1.8 µM and the inhibition mode entry was “competitive inhibition”. Besides, in test [1], the inhibition at 10 µM is 98.95 ± 0.26%.
`O=c1oc2ccccc2c(O)c1C(c1ccccc1Cl)c1c(O)c2ccccc2oc1=O` [Compound 2, 3,3′-((2-Chlorophenyl)methylene)bis(4-hydroxy-2H-chromen-2-one)] returned an IC50 in test [1] of 8.12 ± 0.59 µM.
Same read-out and setting: next, `O=c1oc2ccccc2c(O)c1C(c1ccc(Cl)c(Cl)c1)c1c(O)c2ccccc2oc1=O` [Compound 8, 3,3′-((3,4-Dichlorophenyl)methylene)bis(4-hydroxy-2H-chromen-2-one)]: 1.9 ± 0.14 µM; `O=c1oc2ccccc2c(O)c1C(c1ccc(F)c(Br)c1)c1c(O)c2ccccc2oc1=O` [Compound 11, 3,3′-((3-Bromo-4-fluorophenyl)methylene)bis(4-hydroxy-2H-chromen-2-one)]: 2.89 ± 0.25 µM; `O=c1cc(O)c2ccccc2o1` [4-hydroxycoumarin]: greater than 200 µM.
Still for that read-out and setting: next, `COc1ccc(C(c2c(O)c3ccccc3oc2=O)c2c(O)c3ccccc3oc2=O)cc1Br` [Compound 13, 3,3′-((3-Bromo-4-methoxyphenyl)methylene)bis(4-hydroxy-2H-chromen-2-one)]: 3.8 ± 0.05 µM; `O=c1oc2ccccc2c(O)c1C(c1cccc(Cl)c1)c1c(O)c2ccccc2oc1=O` [Compound 3, 3,3′-((3-Chlorophenyl)methylene)bis(4-hydroxy-2H-chromen-2-one)]: 6.06 ± 0.06 µM; `O=c1oc2ccccc2c(O)c1C(c1ccccc1)c1c(O)c2ccccc2oc1=O` [Compound 1, 3,3′-(Phenylmethylene)bis(4-hydroxy-2H-chromen-2-one)]: 30.8 ± 1.25 µM.
For `CCCCOc1c(Br)cc(C(c2c(O)c3ccccc3oc2=O)c2c(O)c3ccccc3oc2=O)cc1Br` [Compound 18, 3,3′-((3,5-Dibromo-4-butoxyphenyl)methylene)bis(4-hydroxy-2H-chromen-2-one)], in test [2], the affinity, expressed as Ki, was 3.93 µM and the inhibition mode entry is “competitive inhibition; also recorded: competitive binding mode”. In test [1], the inhibition at 10 µM was found to be 99.67 ± 0.42%.
Regarding `O=c1oc2ccccc2c(O)c1C(c1ccc(Cl)cc1Cl)c1c(O)c2ccccc2oc1=O` [Compound 7, 3,3′-((2,4-Dichlorophenyl)methylene)bis(4-hydroxy-2H-chromen-2-one)], the IC50 in test [1] came to 3.15 ± 0.31 µM.
`O=c1oc2ccccc2c(O)c1C(c1ccc(O)c(Br)c1)c1c(O)c2ccccc2oc1=O` [Compound 12, 3,3′-((3-Bromo-4-hydroxyphenyl)methylene)bis(4-hydroxy-2H-chromen-2-one)]: it took 4.15 ± 0.06 µM to reach half-maximal inhibition in test [1] (IC50).
Same read-out and setting: next, `O=c1oc2ccccc2c(O)c1C(c1cccc([N+](=O)[O-])c1)c1c(O)c2ccccc2oc1=O` [Compound 9, 3,3′-((3-Nitrophenyl)methylene)bis(4-hydroxy-2H-chromen-2-one)]: 14.8 ± 0.32 µM; `O=c1oc2ccccc2c(O)c1C(c1ccc(F)cc1)c1c(O)c2ccccc2oc1=O` [Compound 5, 3,3′-((4-Fluorophenyl)methylene)bis(4-hydroxy-2H-chromen-2-one)]: 12.31 ± 0.08 µM.
Still for that read-out and setting: next, `O=c1oc2ccccc2c(O)c1C(c1cc(Br)c(O)c(Br)c1)c1c(O)c2ccccc2oc1=O` [Compound 14, 3,3′-((3,5-Dibromo-4-hydroxyphenyl)methylene)bis(4-hydroxy-2H-chromen-2-one)]: 2.38 ± 0.24 µM.
Consider `O=c1oc2ccccc2c(O)c1C(c1ccc(Br)cc1)c1c(O)c2ccccc2oc1=O` [Compound 6, 3,3′-((4-Bromophenyl)methylene)bis(4-hydroxy-2H-chromen-2-one)], for which, in test [1], the IC50 came to 2.95 ± 0.05 µM. This IC50 and that of the compound before are within 1.5-fold of each other.
The same measure, in the same setting: the value for `O=c1oc2ccccc2c(O)c1C(c1ccc(Br)c([N+](=O)[O-])c1)c1c(O)c2ccccc2oc1=O` [Compound 10, 3,3′-((4-Bromo-3-nitrophenyl)methylene)bis(4-hydroxy-2H-chromen-2-one)] was 3.41 ± 0.17 µM; that for `COc1cc(C(c2c(O)c3ccccc3oc2=O)c2c(O)c3ccccc3oc2=O)ccc1O` [Compound 15, 3,3′-((4-Hydroxy-3-methoxyphenyl)methylene)bis(4-hydroxy-2H-chromen-2-one)] was 15.2 ± 0.45 µM.
